# Laboratory results reported in ChEMBL document CHEMBL4334446, “Evaluating the effects of fluorine on biological properties and metabolic stability of some antitubulin 3-substituted 7-phenyl-pyrroloquinolinones” (Eur J Med Chem, 2019).
# Experiments:
# [1] = Growth inhibition of human PBL cells incubated for 72 hrs by MTT assay; format: cell-based; settings: PBL cells (peripheral blood lymphocytes)
# Procedure, shortened: (§1)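 PBL from healthy donors were isolated on a Lymphoprep gradient, held overnight in RPMI-1640 with 10% FBS, and the non-adherent cells resuspended at 5 × 10^5 cells/mL. Proliferating cultures got 2.5 µg/mL PHA; resting cultures got none. Compound was added at several concentrations for 72 h and viability read by MTT. GI50 reported as mean ± SEM of three experiments.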
# MCF7 = experiment: Growth inhibition of human MCF7 cells incubated for 72 hrs by MTT assay; format: functional; settings: MCF7, 72 h
# [2] = Growth inhibition of PHA-stimulated human PBL cells incubated for 72 hrs by MTT assay; format: cell-based; settings: PHA-stimulated PBL cells (peripheral blood lymphocytes); procedure, shortened: as §1
# [3] = Selectivity ratio of GI50 for human PBL cells to GI50 for human CEM cells incubated for 72 hrs by MTT assay; format: functional
# Procedure, shortened: (§2)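 Leukemia cells (CEM, DND-41, Jurkat) were grown in RPMI-1640 at 8×10³ cells/well and left 18 h. Donor PBL were gradient-separated, held overnight in RPMI-1640/10% FBS, and non-adherent cells set at 5×10^5 cells/mL without PHA (resting). Both were exposed 72 h to graded concentrations, read by MTT. The ratio is PBL GI50 over leukemia GI50.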
# CCRF-CEM = experiment: Growth inhibition of human CEM cells incubated for 72 hrs by MTT assay; format: functional
# Procedure, shortened: (§3)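 Leukemia lines were grown in RPMI-1640; the CEM^Vbl-100 medium also contained 100 ng/mL vinblastine. Cells were seeded at 8 × 10³ per well and left 18 h at 37 °C, 5% CO2. Medium was then replaced with fresh medium holding graded compound concentrations (DMSO stocks), in triplicate, for 72 h. Viability was read by MTT, and GI50 = concentration inhibiting proliferation 50%.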
# [4] = Selectivity ratio of GI50 for PHA-stimulated human PBL cells to GI50 for human DND41 cells incubated for 72 hrs by MTT assay
# Procedure, shortened: (§4)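 Leukemia cells (CEM, DND-41, Jurkat) were grown in RPMI-1640 at 8×10³ cells/well and left 18 h. Donor PBL were gradient-separated, held overnight, and non-adherent cells set at 5×10^5 cells/mL with 2.5 µg/mL PHA. Both were exposed 72 h at 37 °C to graded compound concentrations, read by MTT. The ratio is PBL GI50 over leukemia GI50.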
# HeLa = experiment: Growth inhibition of human HeLa cells incubated for 72 hrs by MTT assay; format: functional
# [5] = Selectivity ratio of GI50 for human PBL cells to GI50 for human Jurkat cells incubated for 72 hrs by MTT assay; procedure, shortened: as §2
# [6] = Metabolic stability in human liver microsomes assessed as parent compound decline at 10 uM incubated for 60 mins in absence of NADPH by HPLC analysis; format: ADME, Microsome; settings: read-out: Drug degradation
# Procedure, shortened: (§5)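 Compound (10 µM) was incubated 0 or 60 min at 37 °C with pooled HLMs (1 mg/mL), with or without 1 mM NADPH, or in buffer only (0.1 M KH2PO4 pH 7.4). Reactions were stopped with ice-cold acetonitrile. Remaining parent was measured by HPLC-fluorescence relative to 0 min; mean ± SD, n = 3.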
# [7] = Selectivity ratio of GI50 for human PBL cells to GI50 for human DND41 cells incubated for 72 hrs by MTT assay; procedure, shortened: as §2
# Jurkat = experiment: Growth inhibition of human Jurkat cells incubated for 72 hrs by MTT assay; format: functional; procedure, shortened: as §3
# [8] = Growth inhibition of multidrug-resistant human CEM/VBL100 cells incubated for 72 hrs by MTT assay; format: functional; settings: CEM/VBL100, 72 h; procedure, shortened: as §3
# [9] = Selectivity ratio of GI50 for PHA-stimulated human PBL cells to GI50 for human Jurkat cells incubated for 72 hrs by MTT assay; procedure, shortened: as §4
# RS4-11 = experiment: Growth inhibition of human RS4:11 cells incubated for 72 hrs by MTT assay; format: functional; settings: RS4-11, 72 h; procedure, shortened: as §3
# [10] = Metabolic stability in human liver microsomes assessed as parent compound decline at 10 uM incubated for 60 mins in presence of NADPH by HPLC analysis; format: ADME, Microsome; settings: read-out: Drug degradation; procedure, shortened: as §5
# [11] = Selectivity ratio of GI50 for PHA-stimulated human PBL cells to GI50 for human CEM cells incubated for 72 hrs by MTT assay; procedure, shortened: as §4
# HL-60 = experiment: Growth inhibition of human HL60 cells incubated for 72 hrs by MTT assay; format: functional; settings: HL-60, 72 h; procedure, shortened: as §3
# HT-29 = experiment: Growth inhibition of human HT-29 cells incubated for 72 hrs by MTT assay; format: functional; settings: HT-29, 72 h
# A-375 = experiment: Growth inhibition of human A375 cells incubated for 72 hrs by MTT assay; format: functional; settings: A-375, 72 h
# A2058 = experiment: Growth inhibition of human A2058 cells incubated for 72 hrs by MTT assay; format: functional; settings: A2058, 72 h
# MDA-MB-231 = experiment: Growth inhibition of human MDA-MB-231 cells incubated for 72 hrs by MTT assay; format: functional; settings: MDA-MB-231, 72 h
# MDA-MB-468 = experiment: Growth inhibition of human MDA-MB-468 cells incubated for 72 hrs by MTT assay; format: functional; settings: MDA-MB-468, 72 h
# [12] = Growth inhibition of human DND41 cells incubated for 72 hrs by MTT assay; format: functional; settings: DND41, 72 h; procedure, shortened: as §3
# Tubulin (Bos taurus) = Tubulin (Bos taurus) (UniProt Q6B856+Q862L2+Q862F3); experiment: Inhibition of [3H]colchicine binding to bovine brain tubulin at 5 uM relative to control
# Procedure, shortened: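 Bovine brain tubulin at 1 µM was incubated with 5 µM [3H]colchicine and the test compound at 5 µM. Inhibition of colchicine binding was measured relative to a control.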
# Tubulin = Tubulin (Bos taurus, UniProt Q6B856+Q862L2+Q862F3); experiment: Inhibition of bovine brain tubulin polymerization preincubated for 15 mins followed by GTP addition and measured for 20 mins by turbidimetry-based spectrophotometric method
# Procedure, shortened: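 Bovine brain tubulin (10 µM) was preincubated with varying compound concentrations in 0.8 M monosodium glutamate, pH 6.6, for 15 min at 30 °C, then cooled to 0 °C. GTP was added to 0.4 mM final and the mix warmed to 30 °C. Turbidity was followed at 350 nm. IC50 = concentration inhibiting extent of assembly 50% after 20 min.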
# [13] = Metabolic stability in human liver microsomes assessed as half life at 10 uM incubated for 30 mins in presence of NADPH by HPLC analysis; format: ADME, Microsome
# Procedure, shortened: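 Compound (10 µM) was incubated at 37 °C with 0.5 mg/mL pooled HLMs and 1 mM NADPH in 0.1 M KH2PO4 pH 7.4, sampled at 0, 2, 5, 15 and 30 min. Controls without NADPH, or buffer only, ran 0 and 30 min. Parent was quantified by HPLC-fluorescence as % of the 0 min level, n = 3. t1/2 = 0.693/k, with k from regression of ln % remaining versus time.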
# [14] = Time-dependent metabolic stability in human liver microsomes at 10 uM incubated for 30 mins in presence of NADPH by HPLC analysis; format: ADME, Microsome; settings: 0.5 h
# Procedure, shortened: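 Pooled mixed-gender HLMs (0.5 mg/mL) plus 1 mM NADPH in 0.1 M KH₂PO₄ pH 7.4, compound 10 μM final, 37 °C. Reaction started with microsomes after 3-min equilibration. Stopped with ice-cold acetonitrile at 0, 2, 5, 15, 30 min, then HPLC-fluorescence of supernatant. Percent remaining vs 0 min (mean ± SD, n = 3). Half-life = 0.693/k from linear regression of Ln % remaining vs time.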
# [15] = Metabolic stability in human liver microsomes at 10 uM incubated for 15 mins in presence of NADPH and non-selective CYP inhibitor quercetin by HPLC analysis; format: ADME, Microsome; settings: 0.25 h
# Procedure, shortened: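 Compound (10 µM) was incubated 0 and 15 min at 37 °C with pooled HLMs and 1 mM NADPH in 0.1 M KH2PO4 pH 7.4, with or without 100 µM quercetin. Parent remaining was measured by HPLC-fluorescence relative to 0 min; mean ± SD, n = 3.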
# [16] = Stability in phosphate buffer at pH 7.4 at 10 uM incubated for 30 mins by HPLC analysis; format: physicochemical; settings: pH 7.4, 0.5 h
# Procedure, shortened: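 No microsomes or NADPH: compound (10 μM final) held in 0.1 M KH₂PO₄ pH 7.4 at 37 °C. Samples taken at 0 and 30 min, quenched with ice-cold acetonitrile, centrifuged, analysed by HPLC with fluorescence detection. Percent parent remaining relative to 0 min; mean ± SD, n = 3.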
# [17] = Metabolic stability in human liver microsomes at 10 uM incubated for 30 mins in phosphate buffer at pH 7.4 by HPLC analysis; format: ADME, Microsome; settings: pH 7.4, 0.5 h
# Procedure, shortened: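 Test compound (10 μM, final) incubated at 37 °C with pooled mixed-gender HLMs (0.5 mg/mL) in 0.1 M KH₂PO₄ pH 7.4 without NADPH. Sampled at 0 and 30 min, quenched with ice-cold acetonitrile, centrifuged, supernatant analysed by HPLC with fluorescence detection (ex 344/em 493 nm). Percent remaining calculated from peak area relative to 0 min; mean ± SD, n = 3.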
SMILES,GI50 at 72 h [1] [nM],GI50 (MCF7) [nM],GI50 at 72 h [2] [nM],RatioGI50 [3],GI50 (CCRF-CEM) [nM],RatioGI50 [4],GI50 (HeLa) [nM],RatioGI50 [5],"metabolised at 1 h, 10 µM [6] [%]",GI50 (Jurkat) [nM],GI50 (RS4-11) [nM],GI50 (HL-60) [nM],GI50 (HT-29) [nM],GI50 (A-375) [nM],GI50 (A2058) [nM],GI50 (MDA-MB-231) [nM],GI50 (MDA-MB-468) [nM],GI50 [12] [nM],inhibition (Tubulin (Bos taurus)) [%],IC50 (Tubulin) [nM],further results
O=C(c1ccccc1)n1ccc2c3c(=O)cc(-c4ccccc4)[nH]c3ccc21,> 100000,0.2,2700,10000 - 30000,2.5,10000 - 30000,0.2,10000 - 30000,20,16,0.3,2,0.1,,,,,,,,"RatioGI50 [7]: 10000 - 30000; GI50 [8]: 3.1 nM; RatioGI50 [9]: 10000 - 30000; metabolised at 1 h, 10 µM [10]: 20%; RatioGI50 [11]: 10000 - 30000"
O=C(Oc1cc(-c2ccccc2)nc2ccc3[nH]ccc3c12)c1ccccc1F,,3460,,,,,501,,,324,697,2310,216,2550,1490,5590,1320,2420,,,
O=C(c1ccccc1F)n1ccc2c3c(=O)cc(-c4ccccc4)[nH]c3ccc21,,1080,,,,,9.3,,20,53.7,120,276,26.6,332,322,3030,70,240,34,1300,"metabolised at 1 h, 10 µM [10]: 20%"
CCn1ccc2c3c(=O)cc(-c4ccc(F)cc4)[nH]c3ccc21,,51.3,,,,,340,,,334,293,1440,447,69.8,1180,206,43,477,12,3700,half-life at 10 µM [13]: 10.6 min; Stability [14]: Unstable; Stability [15]: Stable; Stability [16]: Stable; Stability [17]: Stable
CCn1ccc2c3c(=O)cc(-c4cccc(F)c4)[nH]c3ccc21,31300,52.7,10800,10000 - 30000,2.2,10000 - 30000,0.7,10000 - 30000,,0.11,0.07,0.08,0.9,11.4,3.5,69,15,0.13,83,780 to 840,half-life at 10 µM [13]: 11.8 min; Stability [14]: Unstable; Stability [15]: Stable; Stability [16]: Stable; RatioGI50 [7]: 10000 - 30000; GI50 [8]: 0.8 nM; Stability [17]: Stable; RatioGI50 [9]: 10000 - 30000; RatioGI50 [11]: 10000 - 30000
